# Experimental data: PMC6289288 (Journal of hazardous materials, 2018)
# Where two headings read alike, the source gives them in different places.
# Tests used:
# [1] = Measured at pH 8; ref Palos Pacheco et al. [25]; cited from earlier work
# Aliivibrio fischeri = assay: Microtox acute toxicity assay; format: cell-based; details: n=3, mean ± SD
# Outline: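 Aliivibrio fischeri bioluminescence assay, run in triplicate. A 2 mM stock was osmotically adjusted and then 1:1 serially diluted in Microtox diluent to 9 concentrations (3.5–889 μM). Diluent alone served as the toxicant-free control. Light output was read before mixing with bacteria and again at 5, 15 and 30 min. EC50 is the concentration halving bioluminescence relative to the control at each time point.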
# [2] = test system: H1299, a human lung cell line; assay: MTS cytotoxicity assay; format: cell-based; details: read-out: MTS IC50 72 h; H1299, 72 h, mean ± SD, n = 2–7
# [3] = test system: Zebrafish (Danio rerio) embryos; assay: Zebrafish embryo developmental toxicity assay; format: in vivo; details: for Zebrafish mortality: 120 hpf
# Outline: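 Embryos with intact chorions were exposed from 6 to 120 hpf in embryo medium to 0.064–640 μM test compound. All wells contained 0.64% DMSO, and there were 32 embryos per concentration and control. Plates were kept at 28 °C in the dark. At 24 hpf, mortality, developmental delay, spontaneous movement and notochord were scored. At 120 hpf, mortality, edemas, morphological abnormalities, circulation, swim bladder and touch response were scored.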
# [4] = test system: H1299, a human lung cell line; assay: xCELLigence Real-Time Cell Analysis; format: cell-based; details: read-out: xCELLigence IC50 72 h; H1299, 72 h, n=3, mean ± SD
# [5] = laboratory settings; cited from earlier work
# [6] = read-out: Microtox EC50 5 min, 5 min exposure
# [7] = read-out: Microtox EC50 15 min, 15 min exposure
# [8] = read-out: Microtox EC50 30 min, 30 min exposure
SMILES,Area [1] [Å^2 molecule^−1],CMC [1] [µM],Minimum Surface Tension [1] [mN m^−1],EC50 (Aliivibrio fischeri; [6]) [µM],EC50 (Aliivibrio fischeri; [7]) [µM],EC50 (Aliivibrio fischeri; [8]) [µM],IC50 [2] [µM],"Zebrafish mortality ([3]; 640 μM, n = 32, exposure from 6 to 120 hpf)","Developmental effects (22 developmental endpoints) ([3]; 0.064–640 μM, 24 and 120 hpf)",IC50 [4] [µM],"Zebrafish mortality ([3]; 6.4 μM, n = 32) [%]",Biodegradability [5]
"CCCCCCCC(CC(=O)O)OC(=O)CC(CCCCCCC)O[C@@H]1O[C@@H](C)[C@H](O)[C@@H](O)[C@H]1O (stereo partly drawn) [Rha-C10-C10 (R,R), rhamnosyl-β-hydroxydecanoyl-β-hydroxydecanoate]",119 ± 10,270 ± 77,28.1 ± 0.2,78.7 ± 4,53.8 ± 3.3,47.3 ± 1.2,129.7 ± 1.1,not associated with mortality,no developmental effects,122 ± 9.1,,
"CCCCCCCC(CC(=O)O)OC(=O)CC(CCCCCCC)O[C@@H]1O[C@@H](C)[C@H](O)[C@@H](O)[C@H]1O (stereo partly drawn) [Rha-C10-C10 (S,R), rhamnosyl-β-hydroxydecanoyl-β-hydroxydecanoate]",105 ± 4,180 ± 24,28.5 ± 0.2,61.9 ± 4.7,39.6 ± 2.9,36.6 ± 2.9,103 ± 31.9,,,111 ± 6.2,,
"CCCCCCCC(CC(=O)O)OC(=O)CC(CCCCCCC)O[C@@H]1O[C@@H](C)[C@H](O)[C@@H](O)[C@H]1O (stereo partly drawn) [Rha-C10-C10 (S,S), rhamnosyl-β-hydroxydecanoyl-β-hydroxydecanoate]",94 ± 8,201 ± 51,29.5 ± 0.2,64.3 ± 8.5,42.6 ± 4.4,38.8 ± 3.7,125 ± 18.6,,,108 ± 5.3,19,
"CCCCC(CC)COC(=O)CC(C(=O)OCC(CC)CCCC)S(=O)(=O)O (stereo not shown) [bis-(2-ethylhexyl) sulfosuccinate (DOSS), bis-(2-ethylhexyl) sulfosuccinate]",,,,,,,,,,,,biodegradable
